An excerpt weighted towards active compounds, which were near 2.9% of everything screened.
SIAE inh: blocks human sialic acid acetylesterase. SIAE FP-Rh probe binding, fluorescence polarization. inhibition, % at 9.66 µM. 0.69% of 370,000 active. AID 1053197;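 active = inhibition above a cutoff: mean of compounds within the control limits plus 3 SD of those, cut at about 17% in these data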;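 note: 0% = plate median of compound wells and 100% = probe without SIAE protein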
Target sequence (Q9HAT2 whole entry, looked up): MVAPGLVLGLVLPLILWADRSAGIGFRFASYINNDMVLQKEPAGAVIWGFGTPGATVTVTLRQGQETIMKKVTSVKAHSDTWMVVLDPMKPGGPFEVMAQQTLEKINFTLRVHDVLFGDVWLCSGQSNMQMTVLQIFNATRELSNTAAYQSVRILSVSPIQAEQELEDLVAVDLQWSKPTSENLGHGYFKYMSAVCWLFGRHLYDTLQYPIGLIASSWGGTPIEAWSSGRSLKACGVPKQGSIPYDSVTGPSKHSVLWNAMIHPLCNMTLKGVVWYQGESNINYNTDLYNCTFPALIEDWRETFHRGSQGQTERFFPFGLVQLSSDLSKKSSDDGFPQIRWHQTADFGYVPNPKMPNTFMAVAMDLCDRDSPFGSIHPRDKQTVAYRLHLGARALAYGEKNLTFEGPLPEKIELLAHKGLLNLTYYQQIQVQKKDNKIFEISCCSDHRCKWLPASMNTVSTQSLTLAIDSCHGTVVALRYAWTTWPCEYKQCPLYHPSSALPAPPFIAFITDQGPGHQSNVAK
PRMT1 inh: inhibitors of human PRMT1; 1.3% of 370,000 active; Q99873; recombinant PRMT1, activity-based probe fluorescence polarization; inhibition, % at 2.79 µM;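 active = inhibition above about 21% made by adding two undisclosed values, limit read from the data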
HTRA1 inhibitor: HTRA1 (human) protease inhibition; recombinant HTRA1, FP-rhodamine activity-based probe, fluorescence polarization; inhibition, % at 5.96 µM; 0.5% of 340,000 active; AID 504803; in the data active = inhibition above about 36%;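 note: 0% = enzyme with DMSO and 100% = wells lacking enzyme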
ABHD4 inh: inhibits mouse alpha/beta hydrolase domain 4. purified mABHD4, FP-Rh probe fluorescence polarization. inhibition, % at 8.92 µM. 0.54% of 370,000 active. Q8VD66. AID 720543;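 active = inhibition exceeding the mean over every tested compound plus 3 SD, cut at about 30% in these data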;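 note: 0% = plate median of compound wells and 100% = S159A mutant with DMSO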
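Assay system: Wild-type mouse ABHD4 protein | Medium: HEPES pH 7.0 buffer, 150 mM NaCl, 0.01% Pluronic F-127 | Incubation: Enzyme–compound pre-incubation 45 min, then probe 60 min, both 25 °C | Technique: Fluorescence polarization with parallel and perpendicular emission, 525/598 nm | Evaluation: % inhibition of FP-Rh probe binding versus controls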
ATG4B inh: inhibitors of human ATG4B cysteine protease; Q9Y4P1; ATG4B cleavage of LC3-PLA2, NBD-HPC fluorescence, 1 h; 0.51% of 340,000 active; AID 504462; inhibition, % at 8.33 µM; in the data active = inhibition above about 40%
TCR CD3 inh: inhibitors of human TCR-CD3 interaction. TAMRA-labeled TCR probe fluorescence, biochemical. inhibition, % at 9.4 µM. 0.37% of 360,000 active. AID 651800; in the data active = inhibition above about 19%;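 note: recombinant mutant TCR 2C K166C tagged with TAMRA read by polarization; 0% = receptor in buffer alone and 100% = receptor with positive control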
PRMT1 inh conf: confirmation of human PRMT1 inhibitors | shares compounds with PRMT1 inh | recombinant His-PRMT1, activity-based probe fluorescence polarization | inhibition, % at 2.79 µM | 42% of 3,300 active;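 active = mean inhibition across replicates above the hit cutoff derived for the earlier primary screen, cut at about 22% in these data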
Starred values were filed as active, the others as inactive; nt = not tested or not shown.

SMILES	SIAE inh	PRMT1 inh	HTRA1 inhibitor	ABHD4 inh	ATG4B inh	TCR CD3 inh	PRMT1 inh conf
CS/C(N)=N/N=C/c1cc(C)ccc1O	4.3	-2.8	-0.5	1.5	-11.0	1.5	nt
COC(=O)c1sc(NC(=O)c2cc(-c3ccccc3)nc3ccccc23)c(C#N)c1C	-7.2	37.0*	-9.2	10.8	39.9	-0.2	63.5*
CC(=O)OCC1=C(C(=O)O)N2C(=O)[C@@H](NC(=O)Cc3cccs3)[C@H]2SC1	-0.6	11.0	-4.6	8.4	-5.3	7.8	nt
CCOC(=O)C1(c2ccccc2)SC(C(=O)OCC)(c2ccccc2)S1 (configuration not stated)	-3.4	70.6*	-1.1	-1.4	nt	-2.5	59.0*
CC(=O)c1ccc(OC(=O)CCc2nc3ccccc3s2)cc1	6.7	74.8*	nt	2.1	14.2	-0.8	27.2*
Cc1ccc2nc(-c3ccc(NC(=O)CN(c4ccccc4C)S(C)(=O)=O)cc3)sc2c1	-9.1	-2.6	-21.9	-7.2	-4.7	5.8	nt
CCCOc1ccc(CNC(=O)c2ccc3c(c2)N(CC)CCS3)cc1	7.8	27.5*	-7.5	7.8	-16.9	-2.6	4.8
S=C(NCCc1cccc(Cl)c1)NCc1ccccc1	nt	nt	-19.2	nt	nt	nt	nt
O=C(N/N=C/c1ccc(N2CCCCC2)o1)c1ccccc1[N+](=O)[O-]	8.3	31.4*	5.9	10.8	-7.8	0.7	5.3
CC(C)n1c(-c2ccccc2)nc(=S)c2c1CCCC2	1.2	36.0*	nt	12.7	nt	-5.0	2.7
COc1ccc(NC(=O)N(C)[C@H]2C[C@H]3c4[nH]c5c(-c6ccccc6)cccc5c4CCN3C(=O)[C@H]2[C@H](C)O)cc1	4.6	-3.6	nt	-4.6	nt	12.7	nt
O[C@@H]1[C@@H](O)[C@H](n2c3ccc(Cl)cc3c3ccc4c5cc(Cl)ccc5[nH]c4c32)OC[C@H]1O	-11.5	2.4	nt	-0.6	nt	nt	nt
Cc1ccc(NCCC(=O)c2cccc([N+](=O)[O-])c2)cc1	6.9	33.2*	-4.5	5.4	4.1	-1.0	53.9*
CCOc1ccc(-n2ccnc(SCC(=O)Nc3cccc(OC)c3)c2=O)cc1	11.7	39.1*	-8.6	-0.3	-5.0	4.1	41.7*
COc1ccc2c(c1)CCCN2C(=O)C1CCCN(S(=O)(=O)c2ccccc2)C1 (configuration not stated)	4.4	4.4	nt	10.7	nt	nt	nt
O=[N+]([O-])c1ccc2nc(CNc3nc(N4CCOCC4)nc4c3ncn4-c3ccsc3)[nH]c2c1	2.1	7.4	nt	-9.6	nt	nt	nt
NC(=O)C1CCN(C2CC(=O)N(Cc3cccs3)C2=O)CC1 (configuration not stated)	-4.0	73.6*	11.9	7.1	5.7	-1.6	-0.5
COc1ccccc1NC(=S)NNC(=O)c1ccccc1	7.9	-2.1	-4.8	6.5	-2.9	6.5	nt
COC(=O)C1Sc2[nH]c(=O)sc2C(c2ccc(Cl)cc2)C1C(=O)OC (configuration not stated)	-1.4	1.5	-7.2	5.5	-2.0	-1.5	nt
Cc1nc(SCC(=O)c2cccc([N+](=O)[O-])c2)n[nH]1	-1.4	30.1*	8.2	5.2	-5.4	-9.1	6.7
CCOC(=O)c1c(-c2ccc(C)o2)csc1NC(=O)CSc1ncn[nH]1	-6.1	32.6*	-12.2	-9.2	-8.2	1.0	13.7
CC(=O)OCC1=C(C(=O)O)N2C(=O)C(NC(=O)c3ccc(COc4c(C)cccc4Cl)o3)C2SC1 (configuration not stated)	-11.9	47.1*	-16.3	2.6	23.6	1.6	18.5
CCOC(=O)[C@]12CCCC=C1N(Cc1ccc(OC)cc1)C(=O)[C@@H]2CC(=O)NCCCOC	-3.7	5.0	nt	7.8	nt	nt	nt
O=C(NOCc1ccccc1)OCc1ccccc1	-6.3	0.1	3.6	-11.4	5.2	0.6	nt
COc1ccccc1N1C(=O)CC(Sc2n[nH]c(-c3cccc(C)c3)n2)C1=O (configuration not stated)	2.6	88.1*	2.4	4.7	-2.3	5.6	72.5*
SMILES	SIAE inh	PRMT1 inh	HTRA1 inhibitor	ABHD4 inh	ATG4B inh	TCR CD3 inh	PRMT1 inh conf
COc1cc(CNn2cn[nH]c2=S)cc(Cl)c1OCc1ccc(F)cc1	12.2	11.1	-3.7	-5.0	-2.3	-3.4	nt
O=C(NC(=S)NC1CCSC1=O)c1ccccc1Cl (configuration not stated)	6.1	26.3*	1.8	-4.9	-5.5	-0.9	1.2
O=C1CCCCCCC1Sc1ccccc1[N+](=O)[O-] (configuration not stated)	2.0	29.6*	-3.5	-4.3	8.3	0.4	8.9
COC(=O)c1ccccc1NC1OC(=O)c2ccccc21 (configuration not stated)	-8.3	5.8	-4.5	-18.9	-6.7	1.7	nt
Cc1ccccc1C(=O)N(C)[C@H]1C[C@H]2c3[nH]c4c(-c5ccc6c(c5)OCO6)cccc4c3CCN2C[C@H]1[C@H](C)O	-3.4	-2.4	nt	-2.3	nt	nt	nt
CC(C)N(CCC(=O)c1ccc2ccccc2c1)Cc1ccccc1	-12.6	54.3*	-7.9	-7.3	6.2	3.6	71.4*
Cc1cccc(NC(=O)CN2C(=O)N/C(=C\c3ccc(-c4cccc(C(=O)O)c4)o3)C2=O)c1	1.9	26.9*	-13.9	5.9	-4.2	4.5	10.5
Cc1cccc2cc3c(N)c(C(=O)Nc4ccc(N5CCOCC5)cc4)sc3nc12	4.6	-0.3	11.0	8.4	-14.0	1.8	nt
Cc1cccc(C(=O)Nc2nc3ncccn3c2-c2ccc(F)cc2)c1	7.1	-8.1	nt	3.3	nt	nt	nt
COc1ccc(N2C(=O)CC(N3CCC(c4nc5ccccc5[nH]4)CC3)C2=O)cc1 (configuration not stated)	-5.3	53.5*	1.0	5.5	-9.2	-3.6	-4.5
CN1C(=O)c2cc(NC(=O)Nc3ccc(F)c(F)c3)ccc2OC[C@H]2O[C@@H](CC(=O)O)CC[C@H]21	8.3	-0.2	nt	3.0	nt	nt	nt
CCOC(=O)c1ccc(NC(=O)c2c(NC(=O)CCC(=O)O)sc3c2CCCCC3)cc1	-4.8	43.8*	nt	2.4	-7.4	-4.0	4.7
CCCCCOc1ccc(C(=O)CCN2CCOCC2)cc1	-1.1	26.3*	-1.1	0.4	-6.3	-2.8	1.7
S=c1nc(-c2ccc(Cl)cc2)[nH][nH]1	13.8	14.3	7.5	4.9	-0.3	-0.4	nt
Cn1cnnc1SCc1ccc(-c2ccc(Br)cc2)o1	3.3	29.8*	-11.4	7.3	-2.0	-2.4	2.8
CC(=O)OCC1=C(C(=O)O)N2C(=O)C(NC(=O)c3ccc(COc4ccc(Cl)cc4)o3)C2SC1 (configuration not stated)	-7.9	35.7*	-27.3	1.0	22.4	3.0	12.0
CCOC(=O)C1=NOC(C(=O)NC2CCCC2)(C(=O)c2ccc(OC)cc2)C1 (configuration not stated)	5.2	-1.9	nt	1.9	nt	nt	nt

Screening data deposited in PubChem BioAssay by several laboratories.
